Converted amounts (≈) assume the structure as drawn. The source made the active and inactive calls. The calls are words filed in the database; no cut-off is given here.
Experiments:
[1] = system: Aspergillus fumigatus; test: Antifungal activity against Aspergillus fumigatus 07544 after 7 days by serial dilution method; assay type: functional; conditions: Aspergillus fumigatus, 07544, 168 h
[2] = system: Trichophyton rubrum; test: Antifungal activity against Trichophyton rubrum Cmccftla after 7 days by serial dilution method; assay type: functional; conditions: 168 h
[3] = system: Candida parapsilosis; test: Antifungal activity against Candida parapsilosis ATCC 22019 after 24 hrs by serial dilution method; assay type: functional; conditions: Lodderomyces parapsilosis, ATCC 22019, 24 h
[4] = system: Nannizzia gypsea; test: Antifungal activity against Microsporum gypseum Cmccfmza after 7 days by serial dilution method; assay type: functional; conditions: 168 h
[5] = system: Cryptococcus neoformans; test: Antifungal activity against Cryptococcus neoformans 32609 after 72 hrs by serial dilution method; assay type: functional; conditions: Cryptococcus neoformans, 32609, 72 h
[6] = system: Candida albicans; test: Fungicidal activity against fluconazole-sensitive Candida albicans SC5314 at 32 ug/ml after 12 to 48 hrs; assay type: functional, organism-based
How it was run: (§1)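 Time-kill: C. albicans (SC5314 or 103) inoculated at 10^5 CFU/mL, untreated or with drug (2–32 μg/mL; fluconazole 32 μg/mL reference); CFU/mL counted after 0, 12, 24 and 48 h.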

[7] = system: Nakaseomyces glabratus; test: Antifungal activity against Candida glabrata 537 after 24 hrs by serial dilution method; assay type: functional; conditions: Nakaseomyces glabratus, 537, 24 h
[8] = system: Candida albicans; test: Antifungal activity against fluconazole-sensitive Candida albicans SC5314 after 24 hrs by serial dilution method; assay type: functional; conditions: SC5314, 24 h
[9] = system: Candida albicans; test: Fungicidal activity against fluconazole-sensitive Candida albicans SC5314 assessed as reduction in fungi density after 24 hrs; assay type: functional, organism-based; how it was run: as §1
[10] = system: Candida albicans; test: Antifungal activity against fluconazole-sensitive Candida albicans SC5314 assessed as abnormal cell shape at 8 ug/ml after 8 hrs by TEM analysis; assay type: functional, organism-based
How it was run: (§2)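 Transmission electron microscopy of C. albicans SC5314 cells exposed to 8 μg/mL drug for 8 h; untreated cells as reference; cell wall, membrane, cytoplasm and vacuole morphology inspected.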

[11] = system: Candida albicans; test: Antifungal activity against fluconazole-resistant Candida albicans 805 after 24 hrs by serial dilution method; assay type: functional; conditions: Candida albicans, 805, 24 h
[12] = system: Candida albicans; test: Antifungal activity against fluconazole-sensitive Candida albicans SC5314 assessed as cell membrane damage at 8 ug/ml after 8 hrs by TEM analysis; assay type: functional, organism-based; how it was run: as §2
[13] = system: Candida albicans; test: Inhibition of biofilm formation of fluconazole-resistant Candida albicans 103 at 64 ug/ml after 48 hrs by XTT assay; assay type: functional, organism-based
How it was run: (§3)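 Biofilm formation by C. albicans SC5314 or 103 in presence of 2–64 μg/mL drug (fluconazole 64 μg/mL reference); quantified by XTT reduction as % of blank control; mean ± standard deviation of three independent experiments, ANOVA and Student t test.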

[14] = system: Pichia kudriavzevii; test: Antifungal activity against Candida krusei 0710397 after 7 days by serial dilution method; assay type: functional; conditions: Pichia kudriavzevii, 0710397, 168 h
[15] = system: Candida albicans; test: Antifungal activity against fluconazole-sensitive Candida albicans SC5314 assessed as change in eburicol composition at 8 ug/ml after 24 hrs by GC-MS analysis relative to control; assay type: functional
How it was run: (§4)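 C. albicans SC5314 exposed to 8 μg/mL for 24 h, sterols analysed by GC-MS with cholesterol internal standard; each sterol expressed as % of total sterol fraction versus no-drug control; average of three independent experiments.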

[16] = system: Candida albicans; test: Antifungal activity against fluconazole-sensitive Candida albicans SC5314 assessed as change in sterol composition at 8 ug/ml after 24 hrs by GC-MS analysis (reference value: 8.5%); assay type: functional; how it was run: as §4
[17] = system: Candida albicans; test: Antifungal activity against fluconazole-resistant Candida albicans 100 after 24 hrs by serial dilution method; assay type: functional; conditions: Candida albicans, 100, 24 h
[18] = system: Candida albicans; test: Antifungal activity against fluconazole-sensitive Candida albicans SC5314 assessed as change in lanosterol composition at 8 ug/ml after 24 hrs by GC-MS analysis (reference value: 1.5%); assay type: functional; how it was run: as §4
[19] = system: Candida albicans; test: Inhibition of hyphal growth of fluconazole-sensitive Candida albicans SC5314 at 8 ug/ml after 16 hrs by light microscopic analysis; assay type: functional, organism-based
How it was run: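 C. albicans SC5314 incubated in RPMI 1640 liquid medium at 37 °C for 16 h with or without drug (2–8 μg/mL); hyphal, pseudohyphal or yeast morphology scored microscopically against blank control.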

[20] = system: Candida albicans; test: Antifungal activity against fluconazole-sensitive Candida albicans SC5314 assessed as change in obtusifoliol composition at 8 ug/ml after 24 hrs by GC-MS analysis relative to control; assay type: functional; how it was run: as §4
[21] = system: Candida albicans; test: Antifungal activity against fluconazole-resistant Candida albicans 103 after 24 hrs by serial dilution method; assay type: functional; conditions: Candida albicans, 103, 24 h
[22] = system: Candida albicans; test: Antifungal activity against fluconazole-resistant Candida albicans 07109 after 24 hrs by serial dilution method; assay type: functional; conditions: Candida albicans, 07109, 24 h
[23] = system: Candida albicans; test: Antifungal activity against fluconazole-sensitive Candida albicans SC5314 assessed as change in ergosterol composition at 8 ug/ml after 24 hrs by GC-MS analysis (reference value: 90%); assay type: functional; how it was run: as §4
[24] = system: Candida albicans; test: Inhibition of biofilm formation of fluconazole-sensitive Candida albicans SC5314 at 64 ug/ml after 48 hrs by XTT assay relative to control; assay type: functional; how it was run: as §3
[25] = system: Candida tropicalis; test: Antifungal activity against Candida tropicalis after 7 days by serial dilution method; assay type: functional; conditions: 168 h

Cc1ccc2c(c1)[C@@H]1CN(C)CC[C@@H]1N2C(=O)c1ccc2ccccc2c1 gave an MIC80 [1] greater than 64 µg/mL, an MIC80 [2] of 16 µg/mL (≈ 44.9 µM) and an MIC80 [3] of 16 µg/mL (≈ 44.9 µM). The MIC80 [4] was 32 µg/mL (≈ 89.8 µM), the MIC80 [5] was 8 µg/mL (≈ 22.4 µM) and the Activity [6] was “Active”. The MIC80 [7] was greater than 64 µg/mL and the MIC80 [8] was 32 µg/mL (≈ 89.8 µM).
In the case of OC(Cn1cncn1)(Cn1cncn1)c1ccc(F)cc1F [FLUCONAZOLE], the Activity [9] is reported as “inactive”, the MIC80 [1] is reported as greater than 64 µg/mL and the Activity [10] is reported as “Active”. The MIC80 [11] was greater than 1020 µg/mL, the Activity [12] was “Active” and the inhibition [13] was “inactive”. It also gave an MIC80 [14] of 4 µg/mL (≈ 13.1 µM), an MIC80 [2] of 4 µg/mL (≈ 13.1 µM) and an MIC80 [3] of 2 µg/mL (≈ 6.53 µM). For the same compound, the Activity [15] was 82.2%, the Activity [16] was 4.8% and the MIC80 [17] was greater than 1020 µg/mL. For the same compound, the MIC80 [4] was 1 µg/mL (≈ 3.27 µM), the MIC80 [5] was 2 µg/mL (≈ 6.53 µM) and the Activity [6] was “Active”. The Activity [18] was 5.9%, the “growth inhibition (GI)” value [19] was “inactive” and the Activity [20] was 6.5%. For the same compound, the MIC80 [21] was 4 µg/mL (≈ 13.1 µM), the MIC80 [22] was greater than 1020 µg/mL and the Activity [23] was 0.6%. For the same compound, the MIC80 [7] was 0.5 µg/mL (≈ 1.63 µM), the inhibition [24] was “inactive” and the MIC80 [8] was 0.5 µg/mL (≈ 1.63 µM). The MIC80 [25] was 1 µg/mL (≈ 3.27 µM).

— ChEMBL document CHEMBL3286225, “Novel carboline derivatives as potent antifungal lead compounds: design, synthesis, and biological evaluation” (ACS Med Chem Lett, 2014)
